Bioassay records from PubChem BioAssay.
BB579 growth dn: chemicals that inhibit yeast BB579 growth in restrictive medium (lifespan-shortening candidates); S. cerevisiae BB579 growth, OD615, 48 h; inhibition, % at 10 µM; 140,000 tested, 0.51% active; AID 804;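 active means inhibition above a set limit, 3 SD over the mean compound inhibition, cut at about 44% in these data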
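System: DeaD yeast strain BB579; buffer or medium: CSMM-D dextrose restrictive medium; technique: OD at 615 nm; schedule: 4 h cell preincubation, 48 h compound exposure, 30 °C humidified; doses: single 10 µM dose; controls: amphotericin B 10 µg/mL, positive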
Yeast life ext: yeast lifespan extension | S. cerevisiae growth with nicotinamide, OD615; deaD strain in restrictive glucose medium | inhibition of the nicotinamide effect, % at 10 µM | 130,000 tested, 0.68% active | AID 775;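 active means inhibition above a set limit, placed 3 SD over the median of all compounds, cut at about 26% in these data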;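 further: 0% = nicotinamide-treated wells and 100% = cells grown without nicotinamide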
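Material: Modified budding yeast, DeaD strain | Medium: Restrictive glucose medium | Probe or stimulus: 1.5 mM nicotinamide | Dosing: Single dose 10 µM compound, 0.25% DMSO | Times: 48 h at 30 °C | Technique: OD615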
PostGolgi yeast: growth inhibition of a yeast mutant, post-Golgi transport screen. post-Golgi transport phenotypic cell assay. inhibition, % at 10 µM. 98,000 tested, 0.9% active;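 further: yeast cells grown in 1536-well plates; yeast grown about 18 h at 30C before absorbance read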
PostGolgi ctrl: growth of the yeast control strain, post-Golgi counter-screen. inhibition, % at 10 µM. AID 738. efflux-deficient yeast background strain, growth absorbance A615, 16 h. 98,000 tested, 5% active
* hit, by the source's call. The entries come from a sample that favours hits as a whole. Unless noted, no stated cut-off is given here; in the data, active means inhibition above about 30%; inactive means the rest.

For CC(=O)N1CCC(N(C(=O)Nc2c(F)cccc2F)C(C)C)CC1 the results were BB579 growth dn -19, Yeast life ext -3, PostGolgi yeast -14 and PostGolgi ctrl 4.
Screening CCCC1COC(Cn2cncn2)(c2ccc(C)cc2)O1 (configuration not stated) returned BB579 growth dn 94*, Yeast life ext -20, PostGolgi yeast 101* and PostGolgi ctrl 93*.
`O=S(=O)(Nc1ccc2c(c1)OCCO2)c1ccc2oc3ccccc3c2c1` gave BB579 growth dn -39, Yeast life ext -4, PostGolgi yeast 9 and PostGolgi ctrl 59*.
`CCCCN(Cc1ccccc1)S(=O)(=O)c1cc(Br)cc2c1N(C(C)=O)C(C)C2` (configuration not stated) gave BB579 growth dn -86, Yeast life ext 4, PostGolgi yeast 10 and PostGolgi ctrl 36*.
For O=C(Nc1nc(-c2ccccn2)cs1)c1ccc(Br)s1 the results were BB579 growth dn 99*, Yeast life ext -29, PostGolgi yeast 18 and PostGolgi ctrl 6.
`COc1cc(C2C(C#N)=C(N)OC3=C2C(=O)CC(C)(C)C3)ccc1OC(=O)N1CCOCC1` (configuration not stated) gave BB579 growth dn -21, Yeast life ext -25, PostGolgi yeast 0 and PostGolgi ctrl 33*.
`COc1ccc(S(=O)(=O)NC2CCCC2)c(Cl)c1Cl` gave BB579 growth dn 5, Yeast life ext -9, PostGolgi yeast -24 and PostGolgi ctrl 12.
`CCOC(=O)C1CCC(CNCc2ccc(Cl)cc2)CC1` (configuration not stated) gave BB579 growth dn 12 and Yeast life ext -4.
Screening CCC(C)c1ccccc1NC(=O)c1cccnc1 (configuration not stated) returned BB579 growth dn -45, Yeast life ext -11, PostGolgi yeast -7 and PostGolgi ctrl 52*.
`NC(=S)NNC(=O)[C@@H]1CCCC[C@@H]1C(=O)O` gave BB579 growth dn -7 and Yeast life ext 11.
Screening COc1ccc(C)cc1NC(=O)CN1CCN(C/C=C/c2ccccc2)CC1 returned BB579 growth dn -17, Yeast life ext -14, PostGolgi yeast 27 and PostGolgi ctrl 14.
Screening CCc1[nH]c(=S)c(C#N)c2c1CCCC2 returned BB579 growth dn -31 and Yeast life ext 6.
Screening Cc1ccc(/C(C#N)=C\c2cn(C)c3ccccc23)cc1 returned BB579 growth dn -60, Yeast life ext -4, PostGolgi yeast -4 and PostGolgi ctrl 34*.
For COc1ccc(N(CC(=O)Nc2cccc(OC)c2)S(=O)(=O)c2c(C)nn(C)c2C)cc1 the results were BB579 growth dn -72, Yeast life ext -8, PostGolgi yeast -4 and PostGolgi ctrl 5.
`Clc1cccc(Nc2ncnc3ccc(Br)cc23)c1` gave BB579 growth dn -35, Yeast life ext -30, PostGolgi yeast 9 and PostGolgi ctrl 46*.
`COc1ccc(NS(=O)(=O)c2cccc(C(=O)OCC(=O)Nc3cc(C)on3)c2)cc1` gave BB579 growth dn -39, Yeast life ext -5, PostGolgi yeast -20 and PostGolgi ctrl 42*.
`CCN(CC)S(=O)(=O)c1ccc(O)c(NS(=O)(=O)c2ccccc2F)c1` gave BB579 growth dn -32 and Yeast life ext 11.
Screening CCc1nnc(NC(=O)CSc2nnc(COc3cccc(C)c3)o2)s1 returned BB579 growth dn -12, Yeast life ext 27*, PostGolgi yeast -5 and PostGolgi ctrl -2.
`CCCN(c1nc(C)cc(OC)n1)S(=O)(=O)c1ccccc1` gave BB579 growth dn -31, Yeast life ext 1, PostGolgi yeast -5 and PostGolgi ctrl 24.
For CCOC(=O)c1[nH]c(C)c(C(=O)NC)c1C the results were BB579 growth dn -12, Yeast life ext -6, PostGolgi yeast 2 and PostGolgi ctrl 2.
Screening COc1ccc(C(=O)Nc2ccc(S(=O)(=O)N3CCCCC3)cc2)cc1 returned BB579 growth dn -27, Yeast life ext -24, PostGolgi yeast 4 and PostGolgi ctrl 11.
For COc1ccccc1NC(=O)N1CCCC1C(=O)NCc1ccc2c(c1)OCO2 (configuration not stated) the results were BB579 growth dn 13, Yeast life ext -7, PostGolgi yeast -4 and PostGolgi ctrl -8.
`CCOc1ccc(CN(C(=O)c2oc3cc(C)ccc3c2C)C2CCS(=O)(=O)C2)cc1` (configuration not stated) gave BB579 growth dn -13, Yeast life ext -10, PostGolgi yeast 4 and PostGolgi ctrl 35*.
For CCOc1cc2oc(=O)c3c(c2cc1Cl)CCC3 the results were BB579 growth dn -45, Yeast life ext -12, PostGolgi yeast 7 and PostGolgi ctrl 1.
`C=CCNC(=S)N1CCN(c2ccc([N+](=O)[O-])cc2)CC1` gave BB579 growth dn 1 and Yeast life ext -5.
Cc1cc(C)n(CC(O)Cn2c3ccccc3c3ccccc32)n1 (configuration not stated) was read as BB579 growth dn -22, Yeast life ext -6, PostGolgi yeast -2 and PostGolgi ctrl 19.
Cc1cc(C)cc(N=Cc2ccc([N+](=O)[O-])s2)c1 was read as BB579 growth dn 100* and Yeast life ext -11.
Screening O=[N+]([O-])c1cccc(/C=N/n2cnnc2)c1O returned BB579 growth dn 76* and Yeast life ext -9.
`CCCCNC(=O)c1ccc2c(c1)N(CC)C(=O)c1ccccc1S2(=O)=O` gave BB579 growth dn -35, Yeast life ext -4, PostGolgi yeast 9 and PostGolgi ctrl 5.
Screening C=CCNC(=S)N/N=C(\C)c1ccccn1 returned BB579 growth dn 93*, Yeast life ext -10, PostGolgi yeast -1 and PostGolgi ctrl 20.
`O=C(CCSc1ccc(Cl)cc1)NC12CC3CC(CC(C3)C1)C2` gave BB579 growth dn -44, Yeast life ext 25, PostGolgi yeast 9 and PostGolgi ctrl 43*.
NS(=O)(=O)c1ccc(NCc2cc(Cl)ccc2OCc2ccccc2F)cc1 was read as BB579 growth dn -30, Yeast life ext -16, PostGolgi yeast 2 and PostGolgi ctrl 39*.
Screening O=C(COC(=O)c1c(Cl)ccc(Cl)c1Cl)NC(=O)NCc1ccccc1 returned BB579 growth dn -20 and Yeast life ext -5.
Cc1cc(C)c(NC(=O)CN(C2CCCCC2)C2CCCCC2)c(C)c1 was read as BB579 growth dn -45, Yeast life ext 8, PostGolgi yeast 32* and PostGolgi ctrl 53*.
Screening CCCCC(=Nc1ccccc1OC)C1=C(O)CC(c2ccccc2)CC1=O (configuration not stated) returned BB579 growth dn 17 and Yeast life ext 67*.
Screening Cc1ccccc1OCC(=O)OCC(=O)c1ccc(OC(=O)c2ccccc2)cc1 returned BB579 growth dn -30, Yeast life ext 3, PostGolgi yeast 2 and PostGolgi ctrl 6.
Cc1ccc(Cc2cnc(NC(=O)c3cccs3)s2)cc1 was read as BB579 growth dn -47, Yeast life ext -18, PostGolgi yeast 10 and PostGolgi ctrl 41*.
`S=C(NCc1ccco1)Nc1cccc(Cl)c1` gave BB579 growth dn -36, Yeast life ext -9, PostGolgi yeast 0 and PostGolgi ctrl -3.
